# Results published in ChEMBL document CHEMBL1135690, “Benzodiazepine receptor ligands. 7. Synthesis and pharmacological evaluation of new 3-esters of the 8-chloropyrazolo[5,1-c][1,2,4]benzotriazine 5-oxide. 3-(2-Thienylmethoxycarbonyl) derivative: an anxioselective agent in rodents” (J Med Chem, 2002).
# How the values were obtained:
# [1] = test system: Mus musculus; assay: Anxiolytic activity in mice using light-dark box and % time spent in light was reported at 100 mg/kg intraperitoneal dose; format: functional
# [2] = test system: Mus musculus; assay: Motor coordination of mouse as number of falls in 30 sec was reported after 100 mg/kg intraperitoneal dose using rotarod test; format: functional
# How it was run: (§1)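 Male CD-1 mice are dosed po in 1% CMC (flumazenil ip). Falls from a rota rod turning at 24 rpm are counted over 30 s, 25 min after drug administration, and compared with vehicle-treated mice. Means ± SEM.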
# [3] = test system: Mus musculus; assay: Motor coordination of mouse as number of falls in 30 sec was reported after 30 mg/kg intraperitoneal dose using rotarod test; format: functional; how it was run: as §1
# [4] = test system: Mus musculus; assay: Percent anticonvulsant activity against pentylenetetrazole (PTZ)-induced attacks at 30 mg/kg intraperitoneal dose.; format: functional
# [5] = test system: Mus musculus; assay: Anxiolytic activity in mice using light-dark box and no. of transfers between compartments were reported at 100 mg/kg intraperitoneal dose; format: functional
# [6] = test system: Mus musculus; assay: Anxiolytic activity in mice using light-dark box and % time spent in light was reported at 30 mg/kg intraperitoneal dose; format: functional
# [7] = test system: Mus musculus; assay: Anxiolytic activity in mice using light-dark box and no. of transfers between compartments were reported at 30 mg/kg intraperitoneal dose; format: functional
# [8] = test system: Mus musculus; assay: Percent anticonvulsant activity against pentylenetetrazole (PTZ)-induced attacks at 100 mg/kg intraperitoneal dose.; format: functional
# [9] = target: T1, GABA-A receptor; alpha-1/beta-2/gamma-2 (Rattus norvegicus, UniProt P18508+P62813+P63138); assay: (§2) Displacement of [3H]Ro-151788 from rat GABA-A receptor alpha-1-beta-2-gamma-2 subunits expressed in HEK293 cells; format: cell-based
# How it was run: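 Membranes from HEK293 cells stably expressing recombinant rat GABA-A subtypes, homogenized in 10 mM potassium phosphate pH 7.4 and resuspended with 100 mM KCl. Incubation with 1–2 nM [3H]Ro15-1788 and test compound (10^-9–10^-5 M, at least six concentrations; DMSO ≤1%) for 1 h at 4 °C to equilibrium.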
# [10] = test system: Mus musculus; assay: Anxiolytic activity in mice using light-dark box and no. of transfers between compartments were reported at 10 mg/kg peroral dose; format: functional; settings: route oral
# How it was run: (§3)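 Male CD-1 mice (22–24 g) given drug po in 1% carboxymethylcellulose (10 mL/kg). Each mouse placed in the centre of the lighted area facing away from the dark compartment and allowed to explore for 5 min; time spent in the illuminated side and number of transfers between compartments recorded. Tests run between 10:00 and 15:00.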
# [11] = test system: Mus musculus; assay: Anxiolytic activity in mice using light-dark box and % time spent in light was reported at 10 mg/kg peroral dose; format: functional; settings: route oral; how it was run: as §3
# [12] = test system: Mus musculus; assay: Percent anticonvulsant activity against pentylenetetrazole (PTZ)-induced attacks at 1 mg/kg peroral dose; format: functional; settings: route oral
# How it was run: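 Male CD-1 mice are dosed po in 1% CMC (flumazenil ip). PTZ (90 mg/kg sc, in 0.9% saline) is injected 30 min later. Clonic generalized convulsions are scored over 30 min, with % protection compared with controls by χ2 analysis.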
# [13] = test system: Mus musculus; assay: Anxiolytic activity in mice using light-dark box and no. of transfers between compartments were reported at 1 mg/kg peroral dose; format: functional; settings: route oral; how it was run: as §3
# [14] = Displacement of [3H]-Ro-15-1788 from rat GABA-A receptor alpha-2-beta-2-gamma-2 subunits expressed in HEK293 cells; format: cell-based
# How it was run: (§4)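 Recombinant rat GABA-A subtypes are stably expressed in HEK293 cells grown in MEM/EBSS with 10% FCS at 37 °C. Membranes are made in 10 mM potassium phosphate pH 7.4 and resuspended with 100 mM KCl. Incubation uses 1–2 nM [3H]Ro15-1788 with compound at 10^-9–10^-5 M (≥6 concentrations), 1 h at 4 °C. […] Ki comes from Cheng–Prusoff, n=5, in triplicate.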
# [15] = Displacement of [3H]Ro-151788 from rat GABA-A receptor alpha-5-beta-3-gamma-2 subunits expressed in HEK293 cells; format: cell-based; how it was run: as §4
# [16] = test system: Mus musculus; assay: Anxiolytic activity in mice using light-dark box and no. of transfers between compartments were reported at 100 mg/kg peroral dose; format: functional; settings: route oral; how it was run: as §3
# [17] = test system: Mus musculus; assay: Motor coordination of mouse as number of falls in 30 sec was reported after 100 mg/kg peroral dose using rotarod test; format: functional; settings: route oral
# How it was run: (§5)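 Male CD-1 mice dosed po (suspension in 1% carboxymethylcellulose, 10 mL/kg). Rota rod turning at 24 rpm; falls from the rod counted over 30 s, 25 min after drug administration.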
# [18] = test system: Mus musculus; assay: Anxiolytic activity in mice using light-dark box and % time spent in light was reported at 30 mg/kg peroral dose; format: functional; settings: route oral; how it was run: as §3
# [19] = test system: Mus musculus; assay: Motor coordination of mouse as number of falls in 30 sec was reported after 30 mg/kg peroral dose using rotarod test; format: functional; settings: route oral; how it was run: as §5
# [20] = target: GABA-A receptor; anion channel; set-up: species or system Bos taurus
# [21] = test system: Mus musculus; assay: Motor coordination of mouse as number of falls in 30 sec was reported after 1 mg/kg peroral dose using rotarod test; format: functional; settings: route oral; how it was run: as §1
# [22] = test system: Mus musculus; assay: Percent anticonvulsant activity against pentylenetetrazole (PTZ)-induced attacks at 100 mg/kg peroral dose; format: functional; settings: route oral
# How it was run: (§6)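 Male CD-1 mice dosed po in 1% carboxymethylcellulose, 30 min before PTZ (90 mg/kg sc, in 0.9% saline). Occurrence of clonic generalized convulsions noted over 30 min; χ² analysis vs control mice.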
# [23] = Anticonvulsant activity electroshock induced convulsions and % lethality obtained at dose of 30 mg/kg; format: organism-based; set-up: dose 30 mg/kg; settings: mouse, in vivo, read-out: Lethality
# How it was run: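 Male CD-1 mice (22–24 g), groups of 10–16, dosed po in 1% carboxymethylcellulose at 10 mL/kg. Electroshock (40 mA, 0.2 s, 50 Hz) applied to the corneas 30 min after dosing. End point is tonic hind limb extension; % protection and % lethality are recorded against vehicle-treated mice (χ2 analysis).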
# [24] = test system: Mus musculus; assay: Anxiolytic activity in mice using light-dark box and no. of transfers between compartments were reported at 30 mg/kg peroral dose; format: functional; settings: route oral; how it was run: as §3
# [25] = test system: Mus musculus; assay: Percent anticonvulsant activity against pentylenetetrazole (PTZ)-induced attacks at 10 mg/kg peroral dose; format: functional; settings: route oral; how it was run: as §6
# [26] = test system: Mus musculus; assay: Motor coordination of mouse as number of falls in 30 sec was reported after 10 mg/kg peroral dose using rotarod test; format: functional; settings: route oral; how it was run: as §1
# [27] = test system: Mus musculus; assay: Percent anticonvulsant activity against pentylenetetrazole (PTZ)-induced attacks at 30 mg/kg peroral dose; format: functional; settings: route oral; how it was run: as §6
# [28] = target: GABA A receptor alpha-3/beta-2/gamma-2 (Rattus norvegicus, UniProt P18508+P20236+P63138); assay: Displacement of [3H]Ro-151788 from rat GABA-A receptor alpha-3-beta-2-gamma-2 subunits expressed in HEK293 cells; format: cell-based
# [29] = test system: Mus musculus; assay: Anxiolytic activity in mice using light-dark box and % time spent in light was reported at 3 mg/kg peroral dose; format: functional; settings: route oral; how it was run: as §3
# [30] = test system: Mus musculus; assay: Anxiolytic activity in mice using light-dark box and % time spent in light was reported at 100 mg/kg peroral dose; format: functional; settings: route oral; how it was run: as §3
# [31] = test system: Mus musculus; assay: Anxiolytic activity in mice using light-dark box and no. of transfers between compartments were reported at 3 mg/kg peroral dose; format: functional; settings: route oral; how it was run: as §3
# [32] = test system: Mus musculus; assay: Anxiolytic activity in mice using light-dark box and % time spent in light was reported at 1 mg/kg peroral dose; format: functional; settings: route oral
# How it was run: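 Light-dark box in male CD-1 mice. Ligands are given po in 1% CMC, flumazenil ip. Each mouse is placed in the centre of the lit area facing away from the dark one and explores for 5 min. Time in the illuminated side and number of transfers between compartments are recorded. Means ± SEM.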
# [33] = test system: Mus musculus; assay: Motor coordination of mouse as number of falls in 30 sec was reported after 3 mg/kg peroral dose using rotarod test; format: functional; settings: route oral; how it was run: as §5
# [34] = test system: Mus musculus; assay: Percent anticonvulsant activity against pentylenetetrazole (PTZ)-induced attacks at 3 mg/kg peroral dose; format: functional; settings: route oral; how it was run: as §6
# [35] = test system: Mus musculus; assay: Anticonvulsant activity electroshock induced convulsions in hind limb of mice at a dose of 30 mg/kg; format: functional, Hindlimb
# How it was run: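 Male CD-1 mice (22–24 g); oral dosing as suspension in 1% carboxymethylcellulose (10 mL/kg), 30 min before corneal electroshock (40 mA, 0.2 s, 50 Hz). Groups of 10–16 mice; end point tonic hind limb extension; lethality also recorded; χ² analysis vs CMC-treated mice.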
# [36] = target: T1, GABA-A receptor; alpha-1/beta-2/gamma-2; assay: as §2; format: cell-based; remark: listed apart in the source
# T1 sequence (P18508 whole entry): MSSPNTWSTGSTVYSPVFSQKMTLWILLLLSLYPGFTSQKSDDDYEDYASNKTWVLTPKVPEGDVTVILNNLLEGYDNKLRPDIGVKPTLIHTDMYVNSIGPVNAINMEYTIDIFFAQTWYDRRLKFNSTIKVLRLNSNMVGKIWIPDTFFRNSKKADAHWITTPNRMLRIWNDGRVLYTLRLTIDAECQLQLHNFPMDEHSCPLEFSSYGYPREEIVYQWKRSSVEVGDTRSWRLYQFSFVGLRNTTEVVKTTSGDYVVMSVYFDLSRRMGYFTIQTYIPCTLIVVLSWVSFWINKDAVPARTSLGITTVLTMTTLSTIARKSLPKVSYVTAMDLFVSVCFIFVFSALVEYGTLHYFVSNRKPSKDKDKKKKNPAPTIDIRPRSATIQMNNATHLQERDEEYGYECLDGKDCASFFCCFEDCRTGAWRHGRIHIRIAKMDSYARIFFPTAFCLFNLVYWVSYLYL
# T1 sequence (P62813 whole entry): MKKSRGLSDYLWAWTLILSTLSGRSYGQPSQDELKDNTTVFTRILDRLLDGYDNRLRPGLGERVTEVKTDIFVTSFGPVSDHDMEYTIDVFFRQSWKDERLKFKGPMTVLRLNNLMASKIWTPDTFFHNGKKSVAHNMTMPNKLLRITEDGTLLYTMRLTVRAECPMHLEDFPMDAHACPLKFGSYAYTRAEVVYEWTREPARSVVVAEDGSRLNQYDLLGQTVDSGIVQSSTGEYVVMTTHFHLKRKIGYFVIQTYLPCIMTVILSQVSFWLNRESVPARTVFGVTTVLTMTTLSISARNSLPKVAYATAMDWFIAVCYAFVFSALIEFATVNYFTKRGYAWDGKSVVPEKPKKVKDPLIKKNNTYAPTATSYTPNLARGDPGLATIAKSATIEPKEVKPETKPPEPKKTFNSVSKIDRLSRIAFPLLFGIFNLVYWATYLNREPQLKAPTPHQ
# T1 sequence (P63138 whole entry): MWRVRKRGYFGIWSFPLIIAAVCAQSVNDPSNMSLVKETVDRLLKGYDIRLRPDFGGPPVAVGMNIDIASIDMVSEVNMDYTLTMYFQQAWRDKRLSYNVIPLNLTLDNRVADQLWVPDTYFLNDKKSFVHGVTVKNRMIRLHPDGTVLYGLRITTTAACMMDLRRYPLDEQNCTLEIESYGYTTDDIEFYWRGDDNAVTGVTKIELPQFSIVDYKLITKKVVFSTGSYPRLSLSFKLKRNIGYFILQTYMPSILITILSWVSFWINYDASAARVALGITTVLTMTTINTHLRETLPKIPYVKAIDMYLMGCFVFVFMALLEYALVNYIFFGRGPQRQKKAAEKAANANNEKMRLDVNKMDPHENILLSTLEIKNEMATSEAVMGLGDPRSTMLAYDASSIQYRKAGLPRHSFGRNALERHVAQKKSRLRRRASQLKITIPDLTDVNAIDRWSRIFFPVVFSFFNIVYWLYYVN
# Chain of GABA A receptor alpha-3/beta-2/gamma-2 (P18508 whole entry): as the sequence (P18508 whole entry) above
# Chain of GABA A receptor alpha-3/beta-2/gamma-2 (P20236 whole entry): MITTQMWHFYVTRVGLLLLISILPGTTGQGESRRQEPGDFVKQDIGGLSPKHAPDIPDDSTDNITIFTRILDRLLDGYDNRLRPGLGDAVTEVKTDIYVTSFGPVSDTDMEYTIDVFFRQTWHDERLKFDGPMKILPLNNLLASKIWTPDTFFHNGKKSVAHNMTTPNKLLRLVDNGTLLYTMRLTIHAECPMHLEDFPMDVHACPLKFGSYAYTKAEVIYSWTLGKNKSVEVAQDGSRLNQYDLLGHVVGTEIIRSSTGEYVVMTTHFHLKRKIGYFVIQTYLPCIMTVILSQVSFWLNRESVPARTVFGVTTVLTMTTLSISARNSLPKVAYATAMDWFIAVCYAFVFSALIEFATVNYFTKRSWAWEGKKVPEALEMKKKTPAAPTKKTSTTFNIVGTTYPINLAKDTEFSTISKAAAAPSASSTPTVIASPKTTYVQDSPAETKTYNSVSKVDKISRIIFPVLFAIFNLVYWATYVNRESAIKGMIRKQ
# Chain of GABA A receptor alpha-3/beta-2/gamma-2 (P63138 whole entry): as the sequence (P63138 whole entry) above
smiles,measurement,setting,value
CCOC(=O)c1ncn2c1CN(C)C(=O)c1cc(F)ccc1-2 [FLUMAZENIL],Activity,[1],119%
same,No. of falls,[2],0.4
same,No. of falls,[3],0.33
same,Activity,[4],11.1%
same,No. of transfers,[5],15.2
same,Activity,[6],90.36%
same,No. of transfers,[7],11.8
same,Activity,[8],5.3%
O=C(OCc1cccs1)c1cnn2c1n[n+]([O-])c1ccc(Cl)cc12,Ki,[9],3 nM
same,No. of transfers,[10],16.6
same,Activity,[11],155.1%
same,Activity,[12],20%
same,No. of transfers,[13],21.1
same,Ki,[14],26 nM
same,Ki,[15],8.6 nM
same,No. of transfers,[16],14.6
same,No. of falls,[17],0
same,Activity,[18],144.3%
same,No. of falls,[19],0.1
same,Ki,[20],6.8 nM
same,No. of falls,[21],0.1
same,Activity,[22],20%
same,mortality,[23],40%
same,No. of transfers,[24],20.5
same,Activity,[25],15.38%
same,No. of falls,[26],0.15
same,Activity,[27],40%
same,Ki,[28],12 nM
same,Activity,[29],170.8%
same,Activity,[30],157.1%
same,No. of transfers,[31],15.6
same,Activity,[32],12.89%
same,No. of falls,[33],0.1
same,Activity,[34],0%
same,Activity,[35],0%
[O-][n+]1nc2c(-c3ccsc3)cnn2c2cc(Cl)ccc21,Ki,[14],12 nM
same,Ki,[36],4.1 nM
same,Ki,[15],18 nM
same,Ki,[28],33 nM
